Screens as filed in PubChem.
UPR XBP1 act: activators of adaptive arm of unfolded protein response (XBP1) | CHO-XBP1 luciferase reporter, IRE1-XBP1 UPR activation, luminescence; percent of tunicamycin response, DMSO as zero | activation, % at 20 µM | hit rate 0.33% among 330,000 | AID 463104;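 active = versus positive control, 20 µM dose yields 30% or more activation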;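 also: 100% = tunicamycin at 10 µg/mL and 0% = DMSO only wells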
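Test system: CHO-XBP1 luciferase reporter cells | Buffer or medium: Serum-containing F12 medium, 10% FBS | Schedule: 6 h compound exposure at 37 °C, 5% CO2 | Detection: Steady-Glo luciferase glow luminescence, 10 min after reagent addition | Read-out basis: Activation, % of tunicamycin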
GAA850 FXN act: activators of GAA850 frataxin (FXN) promoter | HEK293 lucGAA850 FXN promoter luciferase reporter, 24 h; percent of 10 µM SAHA response | activation, % at 6 µM | hit rate 0.56% among 360,000 | AID 540364;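 active = activation above the average of all compounds screened plus 3 SD, cutoff fixed separately per campaign, cut at about 7.5% in these data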;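 also: 0% = DMSO wells and 100% = 10 µM SAHA wells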
CHOP inh: inhibitors of CHOP induction in ER stress response | CHO-K1 CHOP-promoter luciferase, tunicamycin-induced, 15-18 h | inhibition, % at 10 µM | hit rate 3.8% among 220,000;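 active = compounds that reduced the stress-induced luciferase reporter signal by more than about 70% of percent inhibition, limit read from the data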;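 also: 0% = tunicamycin plus vehicle and 100% = wells without tunicamycin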
UPR CHOP act: apoptotic UPR (CHOP) activation. hit rate 0.34% among 330,000. activation, % at 10 µM. AID 449763. CHO-CHOP luciferase reporter, luminescence; percent of tunicamycin response over DMSO baseline;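 active = at 10 µM dose, activation of 40% or more, normalized to positive control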;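 also: 100% = tunicamycin at 10 µg/mL and 0% = DMSO alone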
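Dosing – one dose, 10 µM in 0.5% DMSO · System – CHO-CHOP cells, stable luciferase reporter of PERK-eIF2a-CHOP signalling · Input – 500 cells/well · Control set – tunicamycin 10 µg/mL final as positive, DMSO-only wells as negative · Timing – 6 h compound treatment, 37 °C · Measure – % activation vs tunicamycin · Technique – luminescence read with Steady-Glo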
* = called active by the depositor; x = no result shown. This excerpt belongs to a sample that is enriched for hits.

SMILES	UPR XBP1 act	GAA850 FXN act	CHOP inh	UPR CHOP act
O=C(c1ccccc1-n1cccc1)N1N=C(C(F)F)CC1(O)C(F)F (centres undefined)	-1	1	23	1
Cc1cccc(N2CCN(CC(=O)NCC3CCCCC3)CC2)c1C	-5	2	76*	0
CCn1c(C)nc2cc(C(=O)OC(C(F)(F)C(F)F)C(F)(F)C(F)F)ccc21	4	1	74*	12
CC(C)[C@@H]1CC[C@@H](C)c2c(-c3ccccc3)n[nH]c21	-1	0	92*	-3
CC1/C(=N/O)CC(c2ccccc2)N(C)C1c1ccccc1 (centres undefined)	1	1	93*	2
O=C(N/N=C/c1ccccn1)c1ccc(NC(=O)c2ccccc2Cl)cc1	1	-2	x	2
COc1c(C)cc(C(O)c2ncc(-c3ccccc3C)[nH]2)cc1C (centres undefined)	x	0	x	x
CCOC(=O)C1CCCN(C(=O)c2ccc(C(F)(F)F)nc2C)CC1 (centres undefined)	x	-2	x	x
O=C(Cc1ccccc1)NCCc1cnc[nH]1	-1	1	x	1
COC(=O)CSc1c(-c2ccccc2)c2cc(Cl)ccc2[nH]c1=O	2	2	80*	-3
Cc1ccc(C)c(CC(=O)N2CCCC(c3cc(C(=O)NCc4cccnc4)no3)C2)c1 (centres undefined)	x	0	x	x
CNC(=O)C1Cc2c(-c3ccc(Cl)cc3)ccnc2O1 (centres undefined)	x	2	x	x
Cc1ccccc1Nc1nc(-c2sc(NC(=O)c3ccc([N+](=O)[O-])cc3)nc2C)cs1	4	x	34	4
Cc1ccc(NC(=O)c2sccc2SCc2cccc(C(F)(F)F)c2)cc1	0	2	80*	0
COc1ccc(NC(=S)NC(NC(=O)c2cccc(Cl)c2)C(Cl)(Cl)Cl)c([N+](=O)[O-])c1 (centres undefined)	4	-5	66	16
CC1=C(C(=O)N2CCOCC2)CC(CC(=O)NC2CCCCC2)C(=O)N1Cc1ccc(F)cc1 (centres undefined)	x	0	x	x
CCN1C(=O)CS/C1=N\S(=O)(=O)c1ccc(Cl)cc1	-1	2	17	0
CCc1ccc(Cn2nnc(C(=O)Nc3cccc(C)c3)c2N)cc1	-2	2	71*	1
O=C(Nc1cccc(Cl)c1)Nc1nnc(CC2=CCCCC2)s1	7	2	93*	0
COc1ccc(/C=C/c2nc(N)nc(-c3ccccc3O)n2)cc1	2	4	78*	2
CCC1C/C(=C/c2ccco2)C(=O)/C(=C/c2ccco2)C1 (centres undefined)	x	x	86*	x
COc1ccc(CCC(C)Nc2cccc(F)c2)cc1 (centres undefined)	-1	0	88*	2
Cn1cccc1C(=O)OCc1cc(Cl)cc2c1OCOC2	3	3	73*	5
Cc1ccc(NC(=O)c2nc[nH]c2C(=O)N(C)CCO)cc1	x	0	x	x
CCCCn1c(N)c(N(CCOC)C(=O)CCS(=O)(=O)c2ccc(C)cc2)c(=O)[nH]c1=O	x	0	x	x
SMILES	UPR XBP1 act	GAA850 FXN act	CHOP inh	UPR CHOP act
CC1CCN(CCOc2ccccc2-c2ccccc2)CC1	0	2	9	-1
OC(c1cccc(CN2CCCCC2)c1)c1ncc(-c2cccc3ccccc23)[nH]1 (centres undefined)	x	-1	x	x
COc1cccc(NC(=O)C2(C)CCN2Cc2ccc(OC)c3ccccc23)c1 (centres undefined)	x	3	x	x
C=C(C)COc1ccc(-c2[nH]ncc2-c2ccc(Br)cc2)c(O)c1	0	-4	106*	27
COC(=O)/C(C#N)=C/c1c(Oc2cccc(C)c2C)nc2ccccn2c1=O	8	1	86*	-1
COC(=O)C(COC(=O)c1c(F)cccc1F)NC(=O)c1c(F)cccc1F (centres undefined)	-5	5	x	-1
N#Cc1c(-c2ccc(Cl)cc2)c(-c2ccc(Cl)cc2)nn(CCO)c1=O	x	-4	x	x
C1CCC(C(CC2CCCCN2)C2CCCCC2)CC1 (centres undefined)	11	-7	99*	8
CC(=O)N(C(C)=O)N1C(=O)/C(=C/c2ccc(Cl)cc2)SC1=S	0	-1	91*	-1
O=C(Nc1ccccc1)C1Cc2c(-c3ccc4c(c3)OCO4)ccnc2O1 (centres undefined)	x	1	x	x
Clc1cccc(-c2cccc3nccn23)c1Cl	x	2	x	x
Cc1ccc(NC(=O)CSc2nnc(CNC(=O)C34CC5CC(CC(C5)C3)C4)n2-c2ccc(F)cc2)cc1	-2	2	79*	2
CC(C)(C)OC(=O)C(Cc1ccc(OC(C)(C)C)cc1)NC(=O)CNC(=O)OCc1ccccc1 (centres undefined)	-2	-3	74*	-2
O=Nc1c(-c2cccc([N+](=O)[O-])c2)nc2ncccn12	9	1	34	131*
CCC(=O)Nc1cc(-c2nn(C)c(=O)c3ccccc23)ccc1N1CCOCC1	5	-1	-2	-2
O=C(CCC1CCCCC1)Nc1ccccc1-c1ccccc1	4	-1	60	1
CCn1cc(C(=O)O)c(=O)c2cc(F)c(N3CCN(C(=O)Nc4ccccc4)CC3)cc21	-1	-3	-17	1
Cc1ccc(COc2ccc(/C=N/NC(=O)c3nnn(-c4nonc4N)c3COc3ccc(F)cc3)cc2)cc1	16	0	82*	13
C[C@H](NC(=O)OCc1ccccc1)C(=O)NNC(=O)[C@H](Cc1ccccc1)NC(=O)OC(C)(C)C	-1	1	25	2
O=C(Nc1cccc(C(F)(F)F)c1)C1Cc2c(-c3ccccc3Oc3ccccc3)ccnc2O1 (centres undefined)	x	0	x	x
CCC(=O)Oc1oc(-c2ccccc2)nc1C=Nc1ccccc1OC	1	2	93*	4
O=C1c2ccccc2NC(c2ccc(Cl)cc2Cl)N1Cc1ccccc1 (centres undefined)	-2	4	87*	3
CC1(C(=O)Nc2ccc(Cl)c(C(F)(F)F)c2)Cc2c(-c3ccc(C(N)=O)cc3)ccnc2O1 (centres undefined)	x	-1	x	x
CC(C)CC(=O)NC(=S)NNC(=O)c1ccc(NC(=O)C2CCCCC2)cc1	2	-1	72*	1
CC(=O)c1c(C(C)=O)c(C)n(-c2nc(-c3ccc(C)c(C)c3)c(C)s2)c1C	-2	-1	76*	0
SMILES	UPR XBP1 act	GAA850 FXN act	CHOP inh	UPR CHOP act
CCC(CC)NC(=O)Nc1cccc(C)c1C	-1	1	0	-3
O=C(NC(NC(=S)Nc1c(Cl)cc(Cl)cc1Cl)C(Cl)(Cl)Cl)OCc1ccccc1 (centres undefined)	14	2	88*	2
CCn1c(Cl)c(C=O)s/c1=N\S(=O)(=O)c1ccccc1	-7	-16	105*	-11
COc1ccc(C(=O)NCCc2nnc(SCC(=O)Nc3ccccc3)n2C)cc1	-1	2	23	-4
CNc1cncc(-c2cccc(C(=O)NCCN(C)C)c2)n1	x	0	x	x
Cc1cc2ncn(C(=O)c3c(-c4ccccc4)noc3C)c2cc1C	-3	1	72*	0
CCC(=O)Nc1ccc(NC(=S)NC(=O)c2cc3ccccc3o2)cc1	2	4	9	3
COc1ccccc1S(=O)(=O)N(C)C[C@@H]1OCc2cn(nn2)CCCC(=O)N([C@@H](C)CO)C[C@H]1C	x	2	x	x
